ChEMBL document CHEMBL1151929, “Synthesis and antiviral activity evaluation of acyclic 2'-azanucleosides bearing a phosphonomethoxy function in the side chain” (Bioorg Med Chem, 2009)
Activity calls are given as the source filed them.

Assays:
Type in all cases: functional, organism-based
[1] = tested on: Human alphaherpesvirus 1; experiment: Antiviral activity against HSV1 KOS infected in HEL cells assessed as reduction of virus-induced cytopathic effect at 10 to 100 ug/ml
[2] = tested on: Human alphaherpesvirus 2; experiment: Antiviral activity against HSV2 G infected in HEL cells assessed as reduction of virus-induced cytopathic effect at 10 to 100 ug/ml; settings: strain G
[3] = tested on: Human alphaherpesvirus 3; experiment: Antiviral activity against thymidine kinase-deficient Varicella Zoster virus 07/1 infected in HEL cells assessed as reduction in viral plaque formation at 10 to 100 ug/ml
[4] = tested on: Feline coronavirus; experiment: Antiviral activity against Feline coronavirus infected in cat CRFK cells assessed as effect on cell viability at 10 to 100 ug/ml by MTS assay
Outline: (§1)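 CRFK feline kidney cells, confluent in 96-well plates, infected with 100 CCID50; after 1–2 h adsorption, inoculum removed and cultures kept with varying compound concentrations until CPE complete in untreated virus controls. Cell viability read by colorimetric formazan-based MTS assay; EC50 = concentration reducing virus-induced cytopathicity by 50%. Top subtoxic concentrations 10–100 μg/mL.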

[5] = tested on: Coxsackievirus B4; experiment: Antiviral activity against Coxsackievirus B4 infected in human HeLa cells assessed as reduction of virus-induced cytopathic effect at 10 to 100 ug/ml
Outline: (§2)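 Confluent cell monolayers in 96-well plates inoculated with 100 CCID50 of virus; 1–2 h adsorption, residual virus removed, then incubated with varying compound concentrations. CPE scored visually once complete in untreated infected controls; EC50 = concentration reducing virus-induced cytopathicity by 50%. Highest subtoxic concentrations tested 10–100 μg/mL.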

[6] = tested on: Human alphaherpesvirus 1; experiment: Antiviral activity against acyclovir-resistant thymidine kinase-deficient HSV1 KOS infected in HEL cells assessed as reduction of virus-induced cytopathic effect at 10 to 100 ug/ml
[7] = tested on: Respiratory syncytial virus; experiment: Antiviral activity against RSV Long infected in human HeLa cells assessed as reduction of virus-induced cytopathic effect at 10 to 100 ug/ml; outline: as §2
[8] = tested on: Human betaherpesvirus 5; experiment: Antiviral activity against HCMV AD169 infected in HEL cells assessed as reduction of virus plaque formation at 10 to 100 ug/ml
Outline: (§3)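 HEL fibroblasts in 96-well plates infected with 100 PFU HCMV; 1–2 h adsorption, residual virus removed, incubation with varying compound concentrations. EC50 taken as concentration reducing viral plaque formation by 50%. Highest subtoxic concentrations 10–100 μg/mL.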

[9] = tested on: Felid alphaherpesvirus 1; experiment: Antiviral activity against Feline herpesvirus infected in cat CRFK cells assessed as effect on cell viability at 10 to 100 ug/ml by MTS assay; outline: as §1
[10] = tested on: Human respirovirus 3; experiment: Antiviral activity against Parainfluenza virus 3 infected in african green monkey Vero cells assessed as reduction of virus-induced cytopathic effect at 10 to 100 ug/ml; outline: as §2
[11] = tested on: Vesicular stomatitis virus; experiment: Antiviral activity against VSV infected in HEL cells assessed as reduction of virus-induced cytopathic effect at 10 to 100 ug/ml
[12] = tested on: Vesicular stomatitis virus; experiment: Antiviral activity against VSV infected in human HeLa cells assessed as reduction of virus-induced cytopathic effect at 10 to 100 ug/ml
Outline: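 Confluent HeLa cell cultures were inoculated with 100 CCID50 of VSV and allowed to adsorb for 1–2 h. Unbound virus was removed and cultures were incubated with varying compound concentrations. CPE was scored visually when complete in untreated infected controls. EC50 is the concentration reducing CPE by 50%.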

[13] = tested on: Human betaherpesvirus 5; experiment: Antiviral activity against HCMV Davis infected in HEL cells assessed as reduction of virus plaque formation at 10 to 100 ug/ml; outline: as §3
[14] = tested on: Punta Toro virus; experiment: Antiviral activity against Punta Toro virus infected in african green monkey Vero cells assessed as reduction of virus-induced cytopathic effect at 10 to 100 ug/ml; outline: as §2
[15] = tested on: Vaccinia virus; experiment: Antiviral activity against Vaccinia virus Lederle infected in HEL cells assessed as reduction of virus-induced cytopathic effect at 10 to 100 ug/ml; settings: Orthopoxvirus vaccinia
[16] = tested on: Human alphaherpesvirus 3; experiment: Antiviral activity against Varicella Zoster virus Oka infected in HEL cells assessed as reduction in viral plaque formation at 10 to 100 ug/ml
[17] = tested on: Mammalian orthoreovirus 1; experiment: Antiviral activity against Reovirus 1 infected in african green monkey Vero cells assessed as reduction of virus-induced cytopathic effect at 10 to 100 ug/ml; outline: as §2
[18] = tested on: Sindbis virus; experiment: Antiviral activity against Sindbis virus infected in african green monkey Vero cells assessed as reduction of virus-induced cytopathic effect at 10 to 100 ug/ml; outline: as §2
[19] = tested on: Coxsackievirus B4; experiment: Antiviral activity against Coxsackievirus B4 infected in african green monkey Vero cells assessed as reduction of virus-induced cytopathic effect at 10 to 100 ug/ml; outline: as §2

Measured: Activity

Cc1ccc(S(=O)(=O)N(CCOCP(=O)(O)O)Cn2ccc(=O)[nH]c2=O)cc1
inactive: [1] | [2] | [3] | [4] | [5] | [6] | [7] | [8] | [9] | [10] | [11] | [12] | [13] | [14] | [15] | [16] | [17] | [18] | [19]

Cc1ccc(S(=O)(=O)N(CCOCP(=O)(O)O)Cn2cc(F)c(=O)[nH]c2=O)cc1
inactive: [1] | [2] | [3] | [4] | [5] | [6] | [7] | [8] | [9] | [10] | [11] | [12] | [13] | [14] | [15] | [16] | [17] | [18] | [19]

Cc1ccc(S(=O)(=O)N(CCOCP(=O)(O)O)Cn2cc(C)c(=O)[nH]c2=O)cc1
inactive: [1] | [2] | [3] | [4] | [5] | [6] | [7] | [8] | [9] | [10] | [11] | [12] | [13] | [14] | [15] | [16] | [17] | [18] | [19]

Cc1ccc(S(=O)(=O)N(CCOCP(=O)(O)O)Cn2ccc(N)nc2=O)cc1
inactive: [1] | [2] | [3] | [4] | [5] | [6] | [7] | [8] | [9] | [10] | [11] | [12] | [13] | [14] | [15] | [16] | [17] | [18] | [19]
